pIC50: −log10 of the molar value. Several values for one entry are separate records, joined by “and”; a condition that tells them apart may be missing. Equal entries are not always repeated.
What was measured:
[1] = tested on: early stage ERα+ breast cancer patients; details: short-term MK0752 added to letrozole or tamoxifen, neo-adjuvant; cited from earlier work
[2] = tested on: T47D:PKCα cells; test: Secondary mammosphere formation assay; format: cell-based; details: 7 days
How it was run: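 T47D cells electroporated with a PKCα plasmid; G418-resistant clone F2 was chosen for PKCα overexpression on Western blot and STR-authenticated as T47D. Secondary mammosphere cultures were treated with test compound (30 nM), alone or with a γ-secretase inhibitor (5 μM), at pilot-chosen concentrations. Mammospheres counted after 7 days; 3 independent experiments, mean ± standard deviation.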

[3] = tested on: HER2-enriched breast cancer; details: cited from earlier work
[4] = tested on: PKCα-overexpressing, Notch4-positive ER+ cells; details: reverses endocrine resistance; cited from earlier work
[5] = tested on: plasma protein; details: cited from earlier work
[6] = tested on: patients with ER+ metastatic breast cancer; design: species or system human; details: in vivo
[7] = tested on: ER+ metastatic breast cancer; test: Phase Ib trial: clinical response; format: in vivo, human; details: RO4929097 with exemestane
[8] = clinical; details: human, in vivo
[9] = tested on: Notch1 cleavage; details: cited from earlier work

In the case of `O=C(O)CC[C@H]1CC[C@@](c2cc(F)ccc2F)(S(=O)(=O)c2ccc(Cl)cc2)CC1` [MK0752], the “Ki67 expression in tumors” value [1] is given as “significantly affected Ki67 expression” and the Toxicity [1] is given as “no significant toxicity”.
With `C[C@]12CC[C@@H]3c4ccc(O)cc4C[C@@H](CCCCCCCCC[S+]([O-])CCCC(F)(F)C(F)(F)F)[C@H]3[C@@H]1CC[C@@H]2O` (some centres unmarked) [fulvestrant, reference compound] the “Mammosphere sensitivity to single agent” value ([2]; fulvestrant alone (30 nM)) was “partially sensitive”.
For `O=S1(=O)N[C@@]2(CN1CC(F)(F)F)[C@@H]1CC[C@H]2Cc2ccc(/C=C/CN3CCC(C(F)(F)F)CC3)cc2C1` [MRK003], the “Effect on tumor volume” value ([3]; MRK003 alone) is listed as “virtually no effect on tumor volume”, the Tumor recurrence ([3]; MRK003 in combination with trastuzumab) is listed as “abrogated tumor recurrence” and the “Tumor response and toxicity” value [4] is listed as “causes tumor regression without significant toxicity”.
For `C=C1C[C@@H]2[C@H](CC[C@]3(C)C(=O)CC[C@@H]23)[C@@]2(C)C=CC(=O)C=C12` [exemestane, reference compound], the Protein-bound [5] is given as 90%.
With `CC(C)(C(=O)NCC(F)(F)C(F)(F)F)C(=O)N[C@@H]1C(=O)Nc2ccccc2-c2ccccc21` [RO4929097] the “Dose-Limiting Toxicity (DLT) observed” value [6] was “Rash”, the “Complete responses (CR)” value [7] was “No complete responses” and the “Patients with stable disease for ≥ 6 months” value [7] was “Twenty”. The “Total clinical benefit rate (CR+PR+SD ≥ 6 months)” value [7] was 20%, the “Partial response (PR), number of patients” value ([7]; 14 evaluable patients) was “one” and the “Progressive disease, number of patients” value ([7]; 14 evaluable patients) was 7 and 6. The “Stable disease (SD), number of patients” value ([7]; 14 evaluable patients) was 6 and 7, the “Estimated overall survival (OS) at 6 months” value ([7]; interval 60–100%) was 79% and the “Drug levels six days after dosing” value [8] was “nearly unquantifiable levels”. For the same compound, the AUC(0-t) ([8]; po, 20 mg) was 4550 ng·h/mL, the “Clearance mean (±st dev)” value ([8]; po, 20 mg) was 2.3 (±1.5) L/hr and the Cmax ([8]; po, 20 mg) was 266 ng/mL. The Tmax ([8]; po, 20 mg) was 3 h, the half-life ([8]; po, 20 mg) was 26 h and the AUC(0-t) ([8]; po, 30 mg) was 7710 ng·h/mL. The “Clearance mean (±st dev)” value ([8]; po, 30 mg) was 2.1 (±0.3) L/hr, the Cmax ([8]; po, 30 mg) was 1050 ng/mL and the Tmax ([8]; po, 30 mg) was 0.5 h. For the same compound, the half-life ([8]; po, 30 mg) was 20.7 h, the AUC(0-t) ([8]; po, 45 mg) was 10400 ng·h/mL and the “Clearance mean (±st dev)” value ([8]; po, 45 mg) was 2.8 (±2.2) L/hr. For the same compound, the Cmax ([8]; po, 45 mg) was 1110 ng/mL, the “Tmax mean (range)” value ([8]; po, 45 mg) was 1.5 (1–2) hr and the half-life ([8]; po, 45 mg) was 23.1 h. For the same compound, the AUC(0-t) ([8]; po, 90 mg) was 21100 ng·h/mL, the “Clearance mean (±st dev)” value ([8]; po, 90 mg) was 2.8 L/h and the Cmax ([8]; po, 90 mg) was 2080 ng/mL. The Tmax ([8]; po, 90 mg) was 4.3 h, the half-life ([8]; po, 90 mg) was 13.6 h and the AUC(0-t) ([8]; po, 140 mg) was 19700 ng·h/mL. For the same compound, the “Clearance mean (±st dev)” value ([8]; po, 140 mg) was 2.6 (±0.2) L/hr, the Cmax ([8]; po, 140 mg) was 1330 ng/mL and the half-life ([8]; po, 140 mg) was 33.4 h. For the same compound, the Mammosphere numbers ([2]; RO4929097 alone (5 μM)) was “significantly decreased mammosphere numbers”, the “IC50s observed by the authors earlier” value [9] was “nanomolar range” and the pIC50 ([9]; read-out: in vitro IC50 in cell-based assays for Notch1 cleavage) was 8.30. For the same compound, the Plasma protein binding [5] was “highly plasma protein-bound”.

From PMC8821119 (Clinical breast cancer, 2021)
